Results published in ChEMBL document CHEMBL1124493, “Synthesis and tumor uptake of 5-82Br- and 5-131I-labeled 5-halo-1-(2-fluoro-2-deoxy-beta-D-ribofuranosyl)uracils” (J Med Chem, 1989).

organism: Mus musculus; assay: Inhibition constant for influx competition with [6-3H]thymidine in mouse erythrocytes; type: functional
Method in brief: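 Freshly harvested mouse erythrocytes were exposed to various concentrations of test nucleoside and [6-3H]thymidine, and zero-trans thymidine influx was measured. Extracellular [6-3H]thymidine was measured over time by liquid scintillation counting of aliquots. The Ki for competition at the nucleoside transporter was derived by previously described methods.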

Point of comparison: `O=c1ccn([C@@H]2O[C@H](CO)[C@@H](O)[C@H]2F)c(=O)[nH]1`, Ki 120 µM. Against it:
- O=c1[nH]c(=O)n([C@H]2C[C@H](O)[C@@H](CO)O2)cc1Br [BROXURIDINE] — within 1.5-fold, 140 µM
- Cc1cn([C@H]2C[C@H](O)[C@@H](CO)O2)c(=O)[nH]c1=O [DOXRIBTIMINE] — 1.5-fold lower, 80 µM
- O=c1[nH]c(=O)n([C@H]2C[C@H](O)[C@@H](CO)O2)cc1I [IDOXURIDINE] — 1.8-fold higher, 210 µM
- O=c1ccn([C@H]2C[C@H](O)[C@@H](CO)O2)c(=O)[nH]1 [DEOXYURIDINE] — within 1.5-fold, 130 µM

tested on: Nucleic Acid; assay: Incorporation of compound into DNA of human and mammalian cells, by replacing thymidine; type: functional

In the case of `O=c1[nH]c(=O)n([C@H]2C[C@H](O)[C@@H](CO)O2)cc1Br` [BROXURIDINE], the Replacement is reported as 43%.
